This is one part of the list. Unmarked numbers belong to inactive results. Activity calls are given as the source filed them.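 The calls were made as follows: active = percent inhibition of p97 ATPase above a set limit, the primary screen's mean plus 3 SD (cut at about 15% in these data); inactive = the rest.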
Each molecule was assayed against Transitional endoplasmic reticulum ATPase (Homo sapiens) (UniProt P55072) (assay: blockers of p97 ATP hydrolysis – biochemical, confirmation (AID 1517;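 also: 0% = DMSO wells and 100% = wells lacking p97 protein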)). Conditions: recombinant p97 ATPase, Kinase-Glo ATP luminescence; at 8 µM; active compounds read high.
Summary of the method: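 Assay system: recombinant p97 ATPase; Medium: Tris/MgCl2/EDTA/DTT buffer, pH 8.0; Times: 30 min compound–enzyme preincubation at 25 °C, then 3 h ATP reaction; Detection: Kinase-Glo luminescence.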

Sequence of Transitional endoplasmic reticulum ATPase (Homo sapiens) (P55072 whole entry, looked up): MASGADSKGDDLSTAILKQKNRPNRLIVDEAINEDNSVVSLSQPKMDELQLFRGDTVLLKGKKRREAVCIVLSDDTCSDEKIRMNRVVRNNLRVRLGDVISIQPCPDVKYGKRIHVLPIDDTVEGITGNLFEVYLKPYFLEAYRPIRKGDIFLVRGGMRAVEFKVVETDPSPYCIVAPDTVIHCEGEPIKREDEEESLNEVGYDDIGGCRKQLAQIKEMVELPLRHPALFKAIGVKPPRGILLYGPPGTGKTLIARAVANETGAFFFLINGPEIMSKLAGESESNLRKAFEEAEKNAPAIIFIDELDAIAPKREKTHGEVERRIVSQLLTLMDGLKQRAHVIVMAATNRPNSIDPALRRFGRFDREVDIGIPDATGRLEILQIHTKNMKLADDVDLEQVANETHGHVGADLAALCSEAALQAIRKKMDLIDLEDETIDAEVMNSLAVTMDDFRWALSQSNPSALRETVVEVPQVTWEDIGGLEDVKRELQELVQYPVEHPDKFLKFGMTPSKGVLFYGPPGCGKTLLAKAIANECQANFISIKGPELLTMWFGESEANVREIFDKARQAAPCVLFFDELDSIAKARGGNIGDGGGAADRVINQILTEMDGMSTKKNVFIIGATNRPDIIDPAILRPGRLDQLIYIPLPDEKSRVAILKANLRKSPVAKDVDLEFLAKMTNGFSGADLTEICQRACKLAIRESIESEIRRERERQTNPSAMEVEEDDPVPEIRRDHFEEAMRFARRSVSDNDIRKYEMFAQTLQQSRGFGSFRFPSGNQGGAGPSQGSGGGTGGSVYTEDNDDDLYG

SMILES	inhibition
COc1ccccc1C1C(C#N)=C(N)Oc2c1c(-c1ccccc1)nn2-c1ccccc1 (stereo not drawn)	1.04%
CC(C(=O)O)n1cnc2sc3c(c2c1=O)CCCC3 (stereo not drawn)	6.68%
C=CCn1c(N)c(C(=O)OCC(C)C)c2nc3ccccc3nc21	18.1% (active)
N#Cc1c(N2CCCCC2)nc(N)c2c(N)nc(SCC(=O)O)cc12	46% (active)
Cc1no[n+]([O-])c1COc1ccccc1/C=C1\NC(=S)NC1=O	39.9% (active)
COc1ccc(-c2[nH]ncc2/C=N/NC(=O)c2cc(Br)ccc2O)c(OC)c1	25.7% (active)
O=C(/C=C/c1ccc(Cl)c([N+](=O)[O-])c1)c1ccc(O)cc1	10.9%
Cc1ccc2c(c1)NCC(C(=O)NC1CCC(C)CC1)O2 (stereo not drawn)	4.67%
CCOC(=O)N1CCC(c2cc(=O)n(-c3ccccc3)[nH]2)CC1	7.34%
O=C(NNC(=S)Nc1ccccc1)c1cccc(S(=O)(=O)N2CCOCC2)c1	3.56%
CCN(CC)CCNC(=O)CCCCCn1c(=O)[nH]c2cc(C(=O)OC)ccc2c1=O	2.31%
O=C(OCC1O[C@@H](OC(=O)c2cc(O)c(O)c(O)c2)[C@@H](OC(=O)c2cc(O)c(O)c(O)c2)[C@@H](OC(=O)c2cc(O)c(O)c(O)c2)[C@@H]1OC(=O)c1cc(O)c(O)c(O)c1)c1cc(O)c(O)c(O)c1 (stereo partly drawn)	59.8% (active)
NC(N)=N/N=C/c1ccc(OCc2ccc(Cl)cc2Cl)cc1	37.7% (active)
CCOc1c(Br)cc(/C=C2\C(=O)N(CCC#N)N=C2C)cc1OC	6.06%
COc1ccc2c(c1)C(=C(C#N)C#N)C(=O)N2CCc1ccccc1	19.5% (active)
Oc1c(Cl)cc(Cl)c(Cl)c1Cc1c(O)c(Cl)cc(Cl)c1Cl	73.9% (active)
N#CC1=C(N)Oc2[nH]c(=S)[nH]c(=O)c2C12C(=O)Nc1ccccc12 (stereo not drawn)	25.8% (active)

SMILES	inhibition
C=CCn1c(=S)[nH]c2scc(-c3ccco3)c2c1=O	13.5%
Cc1cc(C)c2cc(CN(Cc3nnnn3Cc3ccc(F)cc3)C3CCCC3)c(=O)[nH]c2c1	4.43%
N=C1C(c2nc3ccccc3s2)=C(O)CN1NC(=O)c1ccc([N+](=O)[O-])cc1	37.1% (active)
CCN1C(=O)/C(=C2/Sc3ccccc3N2CCCS(=O)(=O)O)SC1=S	4.27%
Nc1ccc2nc3c(=O)[nH]c(=S)[nH]c3nc2c1	25.4% (active)
Oc1c(C=Nc2cccc3nsnc23)ccc2ccccc12	4.01%
Clc1ccc(C2=CSC3=Nc4cccc5cccc(c45)N23)cc1	2.9%
CCN(c1ccccc1)S(=O)(=O)c1ccc(N)cc1	1.51%
CC1CCCN(C(C(=O)Nc2ccc(C(C)C)cc2)c2ccc3c(c2)OCO3)C1 (stereo not drawn)	-0.84%
[O-][n+]1onc2c1CCc1[nH]c(-c3ccccc3)nc1-2	39.8% (active)
Cc1[nH][nH]c(=O)c1C(c1ccc(-c2ccc(Cl)cc2)o1)c1c(C)[nH][nH]c1=O	9.11%
COc1ccc(Cl)cc1C(=O)NNC(=O)c1nc2nc(C)cc(C)n2n1	20.8% (active)
CC(=O)N1CCc2cc(Br)cc(S(=O)(=O)CCC(=O)Nc3c(C)n(C)n(-c4ccccc4)c3=O)c21	2.71%
COc1ccc(-c2cc(-c3ccc(N)cc3)nc(N)c2C#N)cc1OC	19.8% (active)
O=C(c1[nH]ncc1-c1ccc(Cl)cc1)C1CO1 (stereo not drawn)	12.5%
CCC(C)NC(=O)CSC1=Nc2ccccc2C2=NC(CCC(=O)NCc3ccco3)C(=O)N12 (stereo not drawn)	4.93%

— PubChem BioAssay AID1517 (The Scripps Research Institute Molecular Screening Center, 2009)
